Data taken from ChEMBL document CHEMBL3862013 (Bioorg Med Chem, 2016).

Experiments:
[1] = system: Human immunodeficiency virus 1; assay: Antiviral activity against X4 tropic HIV1 HXB2 assessed as inhibition of single cycle viral infection in human TZM-bl cells preincubated for 30 mins followed by addition of cells measured after 3 days by luciferase reporter gene assay; assay type: functional, cell-based
[2] = Cytotoxicity against human TZM-bl cells after 3 days by XTT assay; assay type: toxicity, cell-based; settings: 72 h
Procedure, shortened: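 Graded compound concentrations added to an equal volume of TZM-bl cells (10^5/ml) and incubated 3 days. XTT added, then formazan read at 450 nm after 4 h. CC50 derived from percent cytotoxicity; mean ± SD.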

[3] = system: Human immunodeficiency virus 1; assay: Antiviral activity against HIV1 3B assessed as inhibition of multi-cycle viral infection in human MT2 cells by measuring p24 production preincubated for 30 mins followed by addition of cells measured after 4 days by sandwich ELISA; assay type: functional, cell-based
Procedure, shortened: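 Overnight at 37 °C, then supernatant replaced with fresh medium. Day 4 post-infection, supernatants mixed with equal volume 5% Triton X-100 and p24 measured by sandwich ELISA. IC50 derived from percent inhibition of p24 production; mean ± SD.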

[4] = Cytotoxicity against human MT2 cells after 4 days by XTT assay; assay type: toxicity, cell-based; settings: mt2, 96 h
Procedure, shortened: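 Run in parallel with the antiviral assay. Graded compound added to an equal volume of MT-2 cells (10^5 cells/ml) and incubated 4 days. XTT added, and soluble formazan read at 450 nm after 4 hours.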

[5] = Inhibition of HIV1 HXB2 Env-mediated cell-cell fusion using MAGI-CCR5 as target cells and HL2/3 as effector cells preincubated with target cells for 1 hr followed by effector cells addition measured after 24 hrs by beta-galactosidase reporter gene assay; settings: Human immunodeficiency virus 1, HXB2
[6] = system: Human immunodeficiency virus 1; assay: Inhibition of CD4-dependent CCR5-tropic HIV1 ADA cell to cell transmission using Ghost X4/R5 cells as target cells and MOLT4 as effector cells assessed as p24 release incubated for 4 hrs by sandwich ELISA method; assay type: functional, cell-based; settings: Human immunodeficiency virus 1, ADA, MOLT-4, 4 h
[7] = system: Human immunodeficiency virus 1; assay: Inhibition of CD4-dependent CXCR4-tropic HIV1 3B cell to cell transmission using Ghost X4/R5 cells as target cells and H9 as effector cells assessed as p24 release incubated for 4 hrs by sandwich ELISA method; assay type: functional; settings: Human immunodeficiency virus 1, 3B
[8] = system: Human immunodeficiency virus 1; assay: Antiviral activity against ENV pseudotyped HIV1 subtype A/D QA790.204I.ENV.C8; assay type: functional; settings: Human immunodeficiency virus 1, subtype A/D QA790.204I.ENV.C8
[9] = system: Human immunodeficiency virus 1; assay: Antiviral activity against ENV pseudotyped HIV1 subtype A/D QA790.204I.ENV.E2; assay type: functional; settings: Human immunodeficiency virus 1, subtype A/D QA790.204I.ENV.E2
[10] = system: Human immunodeficiency virus 1; assay: Antiviral activity against ENV pseudotyped HIV1 subtype A/E AA058; assay type: functional; settings: Human immunodeficiency virus 1, subtype A/E AA058
[11] = system: Human immunodeficiency virus 1; assay: Antiviral activity against ENV pseudotyped HIV1 PRHPA4259 clone 7; assay type: functional; settings: Human immunodeficiency virus 1, PRHPA4259 clone 7
[12] = system: Human immunodeficiency virus 1; assay: Antiviral activity against ENV pseudotyped HIV1 subtype C ZM233M.PB6; assay type: functional; settings: Human immunodeficiency virus 1, subtype C ZM233M.PB6
[13] = system: Human immunodeficiency virus 1; assay: Antiviral activity against ENV pseudotyped HIV1 subtype D QD435.100M.ENV.B5; assay type: functional; settings: Human immunodeficiency virus 1, subtype D QD435.100M.ENV.B5
[14] = system: Vesicular stomatitis virus; assay: Antiviral activity against G-glycoprotein expressing VSV; assay type: functional
[15] = Human immunodeficiency virus 1, HXB2, TZM-bl
[16] = Human immunodeficiency virus 1, 3B, MT2

Structure (SMILES)	IC50 [1, 15] [µM]	CC50 [2] [µM]	IC50 [3, 16] [µM]	CC50 [4] [µM]	also measured
Cc1ccc(-c2ccc(C(=O)N[C@H](c3nc(C)c(CCO)s3)[C@@H]3CCCCN3)[nH]2)cc1F	10.6	28.8	6.1	29.7	
Cc1nc([C@H](CN)NC(=O)c2ccc(-c3ccc(Cl)cc3)[nH]2)sc1CO		33.6		25.8	IC50 [5]: 11.9 µM; IC50 [6]: 30 µM
Cc1nc([C@@H](NC(=O)c2ccc(-c3ccc(Cl)c(F)c3)[nH]2)[C@H]2CCCCN2)sc1CO	3	15.2	1.6	17.2	
Cc1nc([C@H](NC(=O)c2ccc(-c3ccc(Cl)c(F)c3)[nH]2)[C@@H]2CCCCN2)sc1CCO	8	15.1	2.9	16.8	
Cc1nc([C@H](NC(=O)c2ccc(-c3ccc(Cl)c(F)c3)[nH]2)[C@H]2CCCCN2)sc1CO	3.2	17.4	2.6	26	
Cc1nc(C(NC(=O)c2ccc(-c3ccc(Cl)c(F)c3)[nH]2)C2CCCCN2)[nH]c1CO (stereo in doubt; 36B)		30.7			IC50 ([1]; tzm-bl): 16 µM; IC50 ([3]; mt2): 22.8 µM; CC50 ([4]; 96 h): 36.4 µM
Cc1ccc(-c2ccc(C(=O)N[C@@H](CN)c3nc(C)c(CO)s3)[nH]2)cc1F	1.7	35	0.91	31.6	
Cc1nc([C@H](CN)NC(=O)c2ccc(-c3ccc(Cl)c(F)c3)[nH]2)sc1CO		40.5		30.5	IC50 [5]: 15.2 µM
Cc1ccc(-c2ccc(C(=O)N[C@H](CN)c3nc(C)c(CO)s3)[nH]2)cc1F	1.1	26.2	0.65	24.3	
Cc1nc([C@@H](NC(=O)c2ccc(-c3ccc(Cl)cc3)[nH]2)[C@@H]2CCCCN2)sc1CCO	8.9	17.3	2	26.8	
Cc1ccc(-c2ccc(C(=O)N[C@H](c3nc(C)c(CO)s3)[C@@H]3CCCCN3)[nH]2)cc1F	2.7	18	3	16.1	
Cc1nc([C@@H](NC(=O)c2ccc(-c3ccc(Cl)c(F)c3)[nH]2)[C@@H]2CCCCN2)sc1CCO	7.5	16.1	3.4	16.9	
Cc1nc([C@H](NC(=O)c2ccc(-c3ccc(Cl)cc3)[nH]2)[C@@H]2CCCCN2)sc1CO		23.6	0.85	24.8	IC50 [5]: 8.9 µM; IC50 [7]: 8.8 µM; IC50 [8]: 1.5 µM; IC50 [9]: 0.71 µM; IC50 [10]: 4.4 µM; IC50 [11]: 1.4 µM; IC50 [12]: 1.7 µM; IC50 [13]: 1.6 µM; IC50 [14]: 7.1 µM
Cc1nc([C@@H](CN)NC(=O)c2ccc(-c3ccc(Cl)c(F)c3)[nH]2)sc1CO		26		22.7	
Cc1nc([C@@H](CN)NC(=O)c2ccc(-c3ccc(Cl)cc3)[nH]2)sc1CO		34.1		28.2	
Cc1nc([C@H](NC(=O)c2ccc(-c3ccc(Cl)c(F)c3)[nH]2)[C@@H]2CCCCN2)sc1CCCO	5.1	8.2	4.5	12.6	
Cc1nc(C(NC(=O)c2ccc(-c3ccc(Cl)cc3)[nH]2)C2CCCCN2)[nH]c1CO (stereo in doubt; 35B)		33.8			IC50 ([1]; tzm-bl): 15.8 µM; IC50 ([3]; mt2): 18 µM; CC50 ([4]; 96 h): 45.2 µM
Cc1nc([C@H](NC(=O)c2ccc(-c3ccc(Cl)cc3)[nH]2)[C@@H]2CCCCN2)sc1CCCO	7.6	13.7	5.8	19	
Cc1nc(C(NC(=O)c2ccc(-c3ccc(Cl)c(F)c3)[nH]2)C2CCCCN2)[nH]c1CO (stereo in doubt; 36A)	8.8	26.7			IC50 ([3]; mt2): 10.6 µM; CC50 ([4]; 96 h): 31.1 µM
Cc1ccc(-c2ccc(C(=O)NC(c3nc(C)c(CO)[nH]3)C3CCCCN3)[nH]2)cc1F (stereo in doubt; 37B)		34.5			IC50 ([1]; tzm-bl): 16.9 µM; IC50 ([3]; mt2): 22.3 µM; CC50 ([4]; 96 h): 37.1 µM
Cc1nc(C(NC(=O)c2ccc(-c3ccc(Cl)cc3)[nH]2)C2CCCCN2)[nH]c1CO (stereo in doubt; 35A)	14.1	30	10.2		CC50 ([4]; 96 h): 36.6 µM
Cc1nc([C@H](NC(=O)c2ccc(-c3ccc(Cl)cc3)[nH]2)[C@@H]2CCCCN2)sc1CCO	5.7	15.4	4.6	21	
Cc1ccc(-c2ccc(C(=O)N[C@@H](c3nc(C)c(CCO)s3)[C@@H]3CCCCN3)[nH]2)cc1F	6.3	15.3	3	21.2	
Cc1ccc(-c2ccc(C(=O)N[C@@H](c3nc(C)c(CO)s3)[C@@H]3CCCCN3)[nH]2)cc1F	3.8	19.2	1.6	28.2	
Cc1ccc(-c2ccc(C(=O)NC(c3nc(C)c(CO)[nH]3)C3CCCCN3)[nH]2)cc1F (stereo in doubt; 37A)	9.4	33.3	12.9		CC50 ([4]; 96 h): 28.4 µM
Cc1ccc(-c2ccc(C(=O)N[C@@H](c3nc(C)c(CCCO)s3)[C@@H]3CCCCN3)[nH]2)cc1F	7.9	17	7.4	20.6	
